Assay outcomes from PubChem BioAssay.
MEKK2mut PB1 HTS: signal of MEK5 binding to mutant human MEKK2 PB1 domain; percent response, % at 10 µM; bead flow cytometry, Alexa488-MEK5 binding to MEKK2 mutant; hit rate 0.35% among 290,000; in the data active = percent response above about 24%, passing the limit was not always enough
UBC13 inh: blocks human UBC13 polyubiquitin chain formation | TR-FRET | inhibition, % at 20 µM | AID 485273 | hit rate 0.47% among 330,000; in the data active = inhibition above about 45%, passing the limit was not always enough
Target sequence (P61088 whole entry, looked up): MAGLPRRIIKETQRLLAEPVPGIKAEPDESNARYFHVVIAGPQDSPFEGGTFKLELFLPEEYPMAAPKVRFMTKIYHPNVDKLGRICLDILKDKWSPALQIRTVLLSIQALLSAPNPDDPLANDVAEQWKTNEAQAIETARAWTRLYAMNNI
PREPL inhibitor: inhibits the human prolyl oligopeptidase-like enzyme. Q4J6C6. recombinant PREPL, fluorescence polarization activity-based probe. inhibition, % at 5.96 µM. hit rate 0.68% among 320,000. AID 2751; in the data active = inhibition above about 43%;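 note: 0% = enzyme with DMSO and 100% = wells lacking enzyme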
MEKK3 PB1 HTS: raises or lowers MEK5 binding to the human MEKK3 PB1 domain; binding response (% of control), % at 10 µM; Q99759; bead-based flow cytometry, Alexa488-MEK5 binding to MEKK3; actives lie on both sides; 0 = blocked by unlabeled MEK5, 100 = vehicle; hit rate 1.4% among 290,000;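 active = binding response more than 3 SD above or below the average of its plate-row segment, actives on both sides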;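 note: Alexa488 bead fluorescence after subtracting the streptavidin-only scavenger bead signal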
MEKK2wt PB1 HTS: raises or lowers MEK5 binding to wildtype human MEKK2 PB1 domain. bead flow cytometry, Alexa488-MEK5 binding to MEKK2 WT; actives lie on both sides. binding response (% of control), % at 10 µM. hit rate 1.1% among 290,000. AID 1531; in the data active = binding response below about 67% or above about 130%
Apaf-1 inh: inhibitors of human Apaf-1 apoptosome. reconstituted apoptosome caspase-3 activity, DEVD-Rh110 fluorescence. inhibition, % at 20 µM. hit rate 0.71% among 330,000; active = inhibition of at least 40% at 20 µM;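 note: plate controls were DMSO wells for no effect and DEVD-CHO caspase inhibitor wells for full effect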
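Material: reconstituted apoptosome with Apaf-1, cytochrome c, caspase-9, procaspase-3, dATP / Buffer or medium: pH 7.5 Hepes buffer with CHAPS, BSA, DTT / Also added: cytochrome c with DEVD-Rh110 / Schedule: compound with Apaf-1, dATP, procaspase-3 30 min, then 50 min reaction, room temperature / Technique: rhodamine 110 fluorescence at Ex 480/Em 540 nm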
MEKK2wt confirm: raises or lowers MEK5 binding to wildtype human MEKK2, retest. hit rate 2.4% among 5,900. bead flow cytometry, Alexa488-MEK5 binding to MEKK2 WT; actives lie on both sides. binding response (% of control), % at 10 µM. shares compounds with MEKK3 PB1 HTS; in the data active = binding response below about 16% or above about 210%; inactive = in between
MEKK2mut confirm: signal of MEK5 binding to mutant human MEKK2, retest. bead flow cytometry, Alexa488-MEK5 binding to MEKK2 mutant. hit rate 2% among 5,900. shares compounds with MEKK3 PB1 HTS. percent response, % at 10 µM; in the data active = percent response mostly above about 71%, no sharp cut-off; inactive = mostly below about 38%;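 note: higher means compound restores mutant binding toward wildtype level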
MEKK3-MEK5 inh: confirmation of inhibitors of MEK5 binding to human MEKK3; AID 1894; hit rate 1.8% among 5,900; shares compounds with MEKK3 PB1 HTS; bead flow cytometry, Alexa488-MEK5 binding to MEKK3; stronger effect = lower value; binding response (% of control), % at 10 µM;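 active = binding response below 72% of control, or above a set upper limit, though filed actives all read lower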;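 note: 100% = DMSO only wells and 0% = binding blocked by excess unlabeled MEK5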
Starred values were filed as active, the others as inactive; . = no result given; [ ] = another dose, or the depositor's remark. Hits are enriched below; roughly 3.1% of the tested compounds scored in any of these assays.

SMILES	MEKK2mut PB1 HTS	UBC13 inh	PREPL inhibitor	MEKK3 PB1 HTS	MEKK2wt PB1 HTS	Apaf-1 inh	MEKK2wt confirm	MEKK2mut confirm	MEKK3-MEK5 inh
CCc1cc2cc(C(=O)N3CCN(c4ccccc4)CC3)sc2s1	5	10	4	105	109	11	.	.	.
CC(C)[C@H](NC(=O)NCc1cccs1)C(=O)O	-46	0	-7	2.0*[inhibitor]	2.0*[inhibitor]	-1	102	8	108
N#Cc1c(NC(=O)c2ccccc2Cl)n(Cc2ccccc2)c2nc3ccccc3nc12	3	.	12	95	94	.	.	.	.
CC(C)c1ccc(CNn2cnnc2)cc1	1	0	8	103	103	-4	.	.	.
CCN1CCN(c2nc(-c3ccccc3)nc3ccccc23)CC1	1	3	-38	142*	116	-1	118	15	104
CCCNS(=O)(=O)c1ccc(OCC(=O)N2CCOCC2)cc1	-5	-1	2	69*[inhibitor]	88	-9	99	-2	101
COC(=O)C1=C(C)N(Cc2ccccc2)C(=O)N[C@H]1c1cccc(C(F)(F)F)c1	2	5	10	94	91	25	.	.	.
Cc1cc(=O)n2[nH]c(N)c(N=Nc3ccccc3)c2n1	-1	.	13	105	111	.	.	.	.
CC(C)c1ccc2[nH]c(O)c(N=NC(=S)NCCc3ccccc3)c2c1	11	-6	5	104	106	12	.	.	.
Cc1cc(NC(=O)CCC(=O)N(CC(=O)NCC2CCCO2)c2cccc(F)c2)no1 (centres undefined)	10	6	3	105	111	-3	.	.	.
CCOC(=O)c1sc(SC)c2c1CCC/C2=N/OC	30	-2	13	131*	118	6	99	0	102
CC1(C)CC(=O)C2=C(C1)N(c1ncn[nH]1)C(N)=C(C#N)C2c1ccccc1 (centres undefined)	0	-30	14	137*	109	-3	111	6	109
Fc1ccc(NC(=S)Nc2ccc3nccnc3c2)cc1	1	-16	12	130*	118	9	101	-5	101
COc1ccc(-c2c(-c3ccc(OCC(=O)NN)cc3O)n[nH]c2C(F)(F)F)cc1	0	8	4	130*	107	14	100	-11	97
CC[n+]1c(/C=C/N(C)c2ccccc2)oc2ccccc21	-1	1	14	72*[inhibitor]	99	-2	103	3	103
CCN1CCN(Cc2ccc(NC(=O)c3cc(NC(=O)c4cc5cccc(OC)c5o4)cc(OC)c3)cc2C(F)(F)F)CC1	158*	40	-23	124*	148*	63*	251*	93*	111
Cc1c(C(=O)NCc2ccc3c(c2)cc(C)n3C)cccc1[N+](=O)[O-]	-5	1	19	73*[inhibitor]	89	24	98	-10	98
NC(=O)CC(NC(=O)c1ccccc1)c1ccc(N2CCC(Br)CC2)c([N+](=O)[O-])c1 (centres undefined)	-2	-15	-2	77*[inhibitor]	97	1	91	-14	91
CCCN(Cc1nnc(-c2ccccc2Cl)o1)C(=O)c1oc2ccccc2c1C	.	3	-14	.	.	23	.	.	.
CCC(=O)Nc1ccccc1C(=O)OCc1ccc(C(=O)c2ccccc2)cc1	3	34	2	107	109	12	.	.	.
Cc1ccc(N2CC(C(=O)Nc3ccc(S(=O)(=O)N4CCCC4)cc3)CC2=O)cc1 (centres undefined)	-13	0	6	60*[inhibitor]	45*[inhibitor]	-9	100	9	104
